# Results from different studies.
# Compare with care: the assays were run in different laboratories.
# ACE: Angiotensin-converting enzyme (ACE, Oryctolagus cuniculus, UniProt P12822)
# ALOX5: Polyunsaturated fatty acid 5-lipoxygenase (ALOX5, Homo sapiens, UniProt P09917)
# dxs: dxs (Pseudomonas aeruginosa, UniProt Q9KGU7)
Structure (SMILES),target,observed,mode,technique,setting,endpoint,value
N[C@@H](Cc1c[nH]cn1)C(=O)N[C@@H](CC(=O)O)C(=O)N[C@@H](CS)C(=O)N[C@@H](Cc1ccccc1)C(=O)O,ACE,enzyme activity,inhibitor,,,IC50,4.5 µM
CCN1CCN(Cc2ccc(Nc3ncc(F)c(-c4cc(F)c5nc6n(c5c4)[C@H](C)CCC6)n3)nc2)CC1,"Multidrug and toxin extrusion protein 2 (SLC47A2, Homo sapiens, UniProt Q86VL8)",enzyme activity,inhibitor,,,IC50,0.0654 µM
COc1cc2c(cc1OC)CN(CCc1ccc(NC(=O)c3cccc4c(=O)c5cccc(OC)c5[nH]c34)cc1)CC2,"Mu-type opioid receptor (OPRM1, Homo sapiens, UniProt P35372)",cell-free assay,,,,Ki,> 10 µM
Cn1c(=O)n(CCCCN2CCC3(CC2)OCc2ccccc23)c2ccccc21,"Sodium-dependent serotonin transporter (Slc6a4, Rattus norvegicus, UniProt P31652)",ligand displacement,,radioligand,cell membranes,Ki,2.83 µM
C=CCOc1ccc(C(=O)/C=C/c2ccc(OC)cc2)c(OS(C)(=O)=O)c1I,ALOX5,enzyme activity,inhibitor,,,IC50,38.3 µM
COc1ccc(CCCCC(=O)C(F)(F)C(F)(F)F)cc1,"Cytosolic phospholipase A2 (PLA2G4A, Homo sapiens, UniProt P47712)",enzyme activity,inhibitor,,,IC50,26.2 µM
CC(C)C[C@H](N)C(=O)N[C@@H](Cc1c[nH]c2ccccc12)C(=O)N[C@@H](CC(=O)O)C(=O)N1CCC[C@H]1C(=O)N1CCC[C@H]1C(=O)N[C@@H](CCC(=O)O)C(=O)NCC(=O)N[C@@H](C)C(=O)N1CCC[C@H]1C(=O)O,ACE,enzyme activity,inhibitor,,,IC50,207 µM
CCCCOc1cc(C(=O)NCCN(CC)CC)c2ccccc2n1,"PKD2L1 (Homo sapiens, UniProt Q9P0L9, F549I)",ion current,inhibitor,patch clamp,,IC50,76.2 µM
COC(=O)C1=CO[C@@H](O[C@@H]2O[C@H](CO)[C@@H](O)[C@H](O)[C@H]2O)[C@@H]2C(CO)=CC[C@H]12,"Cystathionine beta-synthase (CBS, Homo sapiens, UniProt P35520)",binding,,MST,,Kd,38.4 µM
CC(=O)P(=O)(O)OCCc1cn([C@H](Cc2ccccc2)C(=O)O)nn1,dxs,enzyme activity,inhibitor,,,Ki,2.6 µM
C=CCOc1ccc(C(=O)/C=C/c2cccc(F)c2)c(OS(C)(=O)=O)c1I,ALOX5,enzyme activity,inhibitor,,,IC50,34.6 µM
N=C(N)NCCC[C@H](NC(=O)[C@H](Cc1ccccc1)NC(=O)[C@@H]1CCCN1C(=O)[C@H](CO)NC(=O)[C@@H]1CCCN1C(=O)[C@@H](N)Cc1ccccc1)C(=O)O,ACE,enzyme activity,inhibitor,,,IC50,81.3 µM
CCCCOP(=O)(O)C(C)=O,dxs,enzyme activity,inhibitor,,,Ki,1.84 µM
